High-throughput results: PubChem BioAssay, several laboratories
In the library only some 2.6% were active in any assay of this set; here they are far more common.
Platelet DG rel: platelet dense granule release activity | human platelet-rich plasma, SFLLRN dense granule ATP release, luminescence | 300,000 tested, 0.22% active | AID 1663 | inhibition, %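 (compounds screened at 7.5 µM in platelet-rich plasma)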;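 active means mean replicate score, as percent of positive control, at or above 50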
TAAR1 antag: human TAAR1 antagonism. inhibition, % at 3 µM. CHO RD-HGA16 TAAR1, Fluo-8 calcium fluorescence, antagonist. Q96RJ0. 360,000 tested, 1.5% active;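 active means inhibition above a per-plate cutoff, the mean inhibition of test compounds on that plate plus 3 SD, cut at about 49% in these data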;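 further: 0% = DMSO plus EC80 beta-PEA response and 100% = DMSO alone without agonist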
Target sequence (Q96RJ0 whole entry, looked up): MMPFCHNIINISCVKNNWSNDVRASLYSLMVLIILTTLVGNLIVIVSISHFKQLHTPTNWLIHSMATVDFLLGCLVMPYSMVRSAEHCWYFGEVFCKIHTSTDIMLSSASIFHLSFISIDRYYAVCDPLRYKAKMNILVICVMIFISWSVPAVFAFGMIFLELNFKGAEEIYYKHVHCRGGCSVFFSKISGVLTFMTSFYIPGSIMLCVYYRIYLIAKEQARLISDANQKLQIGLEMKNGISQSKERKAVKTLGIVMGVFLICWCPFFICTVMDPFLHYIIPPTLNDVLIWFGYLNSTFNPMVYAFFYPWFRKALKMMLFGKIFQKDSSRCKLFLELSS
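Assay system: CHO-derived RD-HGA16 cells stably expressing human TAAR1 plus Gα16. Timing: 140 s kinetic read after compound, 140 s after agonist. Technique: kinetic Fluo-8 calcium fluorescence measurement. Measure: % inhibition of agonist calcium response.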
TAAR1 ag: agonists of human TAAR1 | 360,000 tested, 0.99% active | CHO RD-HGA16 TAAR1, Fluo-8 calcium fluorescence; vehicle wells 0%, saturating PEA agonist 100% | activation, % at 3 µM;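 active means activation above the mean activation of all test compounds in the run plus 3 SD, cut at about 38% in these data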
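Assay system: CHO-derived RD-HGA16 cells with stable Gα16 and human TAAR1; timing: 17-24 h seeding, 75 min 37 °C dye, 30 min RT; read-out: % activation from peak over basal fluorescence ratio, DMSO-to-PEA scaled; measured by: kinetic Fluo-8 calcium fluorescence; benchmarks: low control DMSO, high control PEA (EC100); doses: 3 µM single concentration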
VLA-4 inh: inhibition in a human VLA-4 binding assay; P13612; VLA-4 expressing cells, ligand binding flow cytometry; inhibition, % (about 7 µM as worked out from the volumes in the protocol); 330,000 tested, 0.2% active; AID 2557; in the data active means inhibition above about 50%
Rce1 inh: blocks yeast Ras-converting enzyme | Q03530 | yeast membranes, quenched prenylated peptide cleavage fluorescence | calls only | 290,000 tested, 0.27% active;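 active means fall in fluorescence gain of 50% or more versus controls, with final raw signal at or below 3038400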;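 further: plate controls were neutral control wells for no effect and wells lacking membranes for full effect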
Target sequence (Q03530 whole entry, looked up): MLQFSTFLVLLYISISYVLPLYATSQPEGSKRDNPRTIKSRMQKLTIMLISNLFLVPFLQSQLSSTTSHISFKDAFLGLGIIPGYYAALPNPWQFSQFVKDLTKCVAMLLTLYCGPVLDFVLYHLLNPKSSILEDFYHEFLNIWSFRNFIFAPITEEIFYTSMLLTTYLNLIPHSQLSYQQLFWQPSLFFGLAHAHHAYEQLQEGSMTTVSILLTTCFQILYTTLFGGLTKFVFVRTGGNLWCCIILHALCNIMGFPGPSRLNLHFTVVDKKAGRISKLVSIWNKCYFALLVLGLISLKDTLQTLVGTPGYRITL
TAAR1 nonsel count: nonselective antagonist in TAAR1 antagonist counter-screen; counterscreen cell line, calcium fluorescence, antagonist mode; inhibition, % at 3 µM; 2,400 tested, 77% active; AID 651780; shares compounds with TAAR1 antag; in the data active means inhibition above about 22%;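 further: CHO-Ga16 host cells stimulated with ATP at an EC80 level; 0% = agonist EC80 plus vehicle and 100% = vehicle without agonist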
TAAR1 ant conf: confirmation of human TAAR1 antagonists. shares compounds with TAAR1 antag. TAAR1-expressing cells, fluorescence antagonist read-out. inhibition, % at 3 µM. 2,400 tested, 40% active; in the data active means inhibition above about 49%;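 further: CHO-Ga16 host cells challenged with agonist PEA near its EC80; 0% = agonist at EC80 plus vehicle and 100% = vehicle with no agonist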
Ga16 ag counter: nonselective Ga16 agonist in TAAR1 antagonist counter-screen. shares compounds with TAAR1 antag. Ga16-expressing cells, calcium fluorescence, agonist counterscreen. activation, % at 3 µM. 2,400 tested, 18% active. AID 651953; in the data active means activation above about 12%;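 further: 0% = vehicle wells and 100% = saturating stimulus response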
TAAR1 ag counter: activates human TAAR1 in antagonist counter-screen; 2,400 tested, 2% active; shares compounds with TAAR1 antag; hTAAR1 cell line, fluorescence activation, agonist mode; activation, % at 3 µM; AID 651955; in the data active means activation above about 37%;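 further: CHO cells stably expressing TAAR1 with calcium dye readout; 0% = DMSO vehicle and 100% = full agonist response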
* hit, by the source's call; i = inactive; · = not tested or not shown.

SMILES	Platelet DG rel	TAAR1 antag	TAAR1 ag	VLA-4 inh	Rce1 inh	TAAR1 nonsel count	TAAR1 ant conf	Ga16 ag counter	TAAR1 ag counter
CC(C)n1nnnc1C1c2ccccc2C(=O)N1CCCN1CCOCC1 (stereo not drawn)	·	-15.5	10.2	·	·	·	·	·	·
CCN(c1ccccc1)S(=O)(=O)c1ccc(Cl)c(C(=O)OCC(=O)c2[nH]c(C)c(C(C)=O)c2C)c1	18.1	63.5*	-0.2	2.8	i	21.1	26.8	2.3	4.3
Cc1cc(C)nc(SCc2nnc(SCC(=O)O)n2-c2ccccc2)n1	-1.1	-7.8	5.4	8.4	i	·	·	·	·
O=C(COC(=O)c1cccnc1Cl)Nc1nc(-c2ccccc2)cs1	5.9	67.9*	16.5	17.1	i	33.1*	46.9	11.5*	13.5
COc1ccccc1N(C)S(=O)(=O)c1ccc(C(=O)Nc2cc(OC)c(OC)c(OC)c2)cc1	·	56.9*	14.0	·	·	22.6*	33.9	10.1	7.0
CSc1cccc(NC(=O)C2CCCN(S(=O)(=O)c3ccc(F)cc3)C2)c1 (stereo not drawn)	3.6	56.0*	12.3	2.5	i	22.6*	33.0	4.3	1.7
COc1ccc(C2=NOC(Cn3nc(-c4ccccc4)cc3C(=O)NCc3cccc(Br)c3)C2)cc1 (stereo not drawn)	·	11.6	16.0	12.2	·	·	·	·	·
COc1ccc(CCNC(=O)C(=O)NCC2CCCN2S(=O)(=O)c2ccc(OC)cc2)cc1 (stereo not drawn)	10.4	73.7*	18.0	0.8	i	29.4*	57.2*	14.4*	19.2
COCc1ccc(-c2c(-c3ccsc3)oc(=O)c3cc(OC)c(OC)cc23)cc1	·	57.6*	2.4	2.6	·	17.5	32.6	2.1	1.2
CCc1ccccc1NC(=O)C1CC(c2ccc(OC)cc2)=NO1 (stereo not drawn)	-2.5	102.6*	-1.9	3.4	i	14.5	7.0	4.5	6.2
O=C(Nc1cccc(-c2nnc(-c3ccccc3)o2)c1)c1ccco1	1.7	49.8*	11.7	-23.8	i	29.4*	43.9	7.0	13.2
COc1ccc(CN(Cc2cc3ccc(C)cc3[nH]c2=O)Cc2nnnn2C2CCCC2)cc1	-25.4	55.8*	10.7	5.4	·	21.2	28.4	5.2	9.0
Cc1c(C(=O)N(C)Cc2ccccc2)oc2ccc(S(=O)(=O)N3CCCC3)cc12	1.0	-10.8	14.9	-3.8	i	·	·	·	·
COc1ccccc1NC(=O)Nc1nc(CC(=O)N2CCN(c3ccccc3F)CC2)cs1	-0.8	64.7*	15.4	-2.8	i	29.3*	48.4	10.0	10.8
COc1cccc(-c2cccc3c4c([nH]c23)[C@@H]2C[C@H]3[C@@H](C(=O)N2CC4)[C@H](C)ON3C)c1	·	52.7*	6.0	·	·	22.2*	36.1	4.9	8.7
COC(=O)CCCn1cc(CN2CC(N3CCN(CCN(C)C)CC3)CS2(=O)=O)nn1 (stereo not drawn)	·	-6.5	8.4	·	·	·	·	·	·
COc1ccc(C2=NS(=O)(=O)N(C)C(C(=O)Nc3cc(C)ccc3O)=C2)cc1OC	2.7	70.1*	12.6	-17.3	i	39.6*	51.4*	8.8	6.1
CCOC(=O)N(C)C[C@H]1OCc2cnnn2CCCC(=O)N([C@@H](C)CO)C[C@H]1C	·	-12.1	2.9	·	·	·	·	·	·
C[C@H]1CN(C(=O)OC(C)(C)C)CCN1c1ccc(Br)c(C#N)c1	·	51.8*	-0.4	·	·	37.9*	45.3	11.3	13.5
O=C(O)c1ccc(Cl)cc1NC(=O)C1CCN(S(=O)(=O)c2cccs2)CC1	·	-25.4	2.5	·	·	·	·	·	·
COc1ccccc1NC(=O)c1ccc(NC(=O)COC(=O)CCC2CCCC2)cc1	-1.8	57.7*	13.6	-2.6	·	19.0	16.8	2.9	6.1
CCOC(=O)[C@]12CCCC=C1N(Cc1ccc3c(c1)OCO3)C(=O)[C@H](CC(=O)N1CCCC1)C2	·	-23.0	2.7	·	·	·	·	·	·
COC(=O)C1=C(C)N(Cc2cccc(C(F)(F)F)c2)C(=NCc2ccc3c(c2)OCO3)NC1c1ccc(Cl)cc1 (stereo not drawn)	·	55.9*	29.0	·	·	36.6*	41.2	18.9*	52.4*
COc1ccc(CN(C)CCCn2cnc3c(OC)ncnc32)cc1OC	·	-20.9	4.9	·	·	·	·	·	·
O=C(NCC1CCCO1)C(c1cccnc1)N(C(=O)Cc1cccs1)c1ccccc1 (stereo not drawn)	5.5	54.0*	23.8	-21.0	i	20.9	46.5	10.1	10.3
SMILES	Platelet DG rel	TAAR1 antag	TAAR1 ag	VLA-4 inh	Rce1 inh	TAAR1 nonsel count	TAAR1 ant conf	Ga16 ag counter	TAAR1 ag counter
CCOC(=O)C1(C(=O)OCC)NC(=O)CC1CC(C)C (stereo not drawn)	·	-9.5	0.8	·	·	·	·	·	·
Cc1cc(Br)ccc1NC(=O)c1ccccc1-c1ccccc1	-13.4	57.0*	0.5	2.9	i	2.7	0.9	2.5	2.0
CCOc1ccc(S(=O)(=O)Nc2cccc(C(=O)N3CCN(c4ccccc4O)CC3)c2)cc1	·	36.0	11.0	-6.0	·	·	·	·	·
Cc1nc(-c2cccc(NC(=O)COc3ccc(Cl)cc3)c2)cs1	-4.1	54.7*	0.2	1.6	i	30.1*	43.0	5.0	-0.3
CCc1ccccc1NC(=O)C(C)n1nc([N+](=O)[O-])c(Br)c1C (stereo not drawn)	-3.3	-2.8	12.7	-11.2	·	·	·	·	·
Cc1nc([N+](=O)[O-])c(SCC(N)=O)n1Cc1ccccc1	-1.5	-13.7	11.2	-9.5	i	·	·	·	·
CC1(C(=O)Nc2ccc3c(c2)OCCO3)CSCC(=O)N1CC(F)(F)F (stereo not drawn)	·	-19.3	0.1	·	·	·	·	·	·
CCOC(=O)CSc1nc2cc(C(=O)NCC3CCCO3)ccc2c(=O)n1Cc1ccco1 (stereo not drawn)	-2.8	15.2	9.6	-4.4	i	·	·	·	·
CC(=O)Oc1ccc(C(=O)Nc2cc(NC(=O)c3ccc(OC(C)=O)cc3)cc(C(=O)NC(C)(C)C)c2)cc1	13.5	67.0*	5.3	-9.3	i	32.3*	42.5	4.8	6.0
CC(NCC(O)COc1ccc2ccccc2c1)c1ccccc1 (stereo not drawn)	19.1	31.6	31.3	10.7	i	·	·	·	·
CC(=O)c1c(C)[nH]c(C(=O)OCC(=O)NNC(=O)c2ccc([N+](=O)[O-])cc2)c1C	·	6.6	5.1	3.4	·	·	·	·	·
O=C1CCCN2N=C(SCC(=O)Nc3cccc(F)c3)SC2=N1	2.5	-1.2	4.7	6.2	i	·	·	·	·
